Measurements reported in ChEMBL document CHEMBL4513216, “Probing the Open Global Health Chemical Diversity Library for Multistage-Active Starting Points for Next-Generation Antimalarials” (ACS Infect Dis, 2020).

Assay: Toxicity liver stage against HepG2, at 10uM
Format: cell-based
Design: test concentration 10 uM, cell line HepG2-A16-CD81EGFP
Conditions: human, HepG2-A16-CD81EGFP cells; read-out: INHIBITION
How it was run: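 Uninfected HepG2-A16-CD81EGFP cells, 3 × 10^3 per well, 1536-well, plated on prespotted compound at 10 μM final, parasite-free screening media added to match infected plates; puromycin 10 μM positive, DMSO 0.5% negative; run in parallel with 48 h PbLuc assay at 37 °C, 5% CO2; viability by CellTiter-Glo luminescence, normalized to controls.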

Row | Structure (SMILES) | cytotoxicity at 10 µM [%]
1 | O=C(NCCCc1ccco1)c1cnc(N2CCOCC2)nc1 | 11
2 | Cn1nccc1CNC(=O)NC1CCN(c2ncccc2Cl)C1 (configuration not stated) | 4.37
3 | CN(CCN1CCCCCC1)C(=O)c1c(O)cccc1O | -7.08
4 | Cc1cnn(C2CCCN(C(=O)c3cc4nc(C)ccc4o3)C2)c1 (configuration not stated) | 2.22
5 | Cc1cc(C(=O)N2CCCC(N3CCNC3=O)C2)nn1C(C)(C)C (configuration not stated) | -1.44
6 | CSc1nc2cc(C)n(CC(=O)N3CCCC3)c2c(=O)n1CC(C)C | 3.64
7 | CC(C)OCCC1CCCCN1S(C)(=O)=O (configuration not stated) | 2.43
8 | N#CCCN(Cc1ccco1)C(=O)CCCNC(=O)c1ccccc1 | 8.15
9 | Cn1cccc1C(=O)N1CCc2ncnc(C3CC3)c2CC1 | 5.17
10 | CCc1nc(N)nc(N(C)Cc2nncn2CCOC)c1C | -6.41
11 | COc1ccc(C(C)NC(=O)NCCCn2cncn2)cc1F (configuration not stated) | 2.12
12 | Cc1n[nH]c2nc(-c3ccccc3O)cc(C(=O)O)c12 | -1.55
13 | CC1=Nc2c(c(=O)[nH]n2C(C)C)C(c2ccc3c(c2)n(C)c(=O)n3C)S1 (configuration not stated) | 3.75
14 | CC(C)SCC(=O)N1CCCn2nc(C(=O)Nc3ccccc3)cc2C1 | 3.19
15 | COCCN1CCC(NC(=O)Cn2cc(C)c3ccccc32)CC1 | -0.869
16 | Cn1cc(CN2CC3(CCN(C(=O)c4ccoc4)C3)C2)cn1 | -8.45
17 | COC1COC2(CCN(Cc3cccc(Cl)c3)CC2)C1 (configuration not stated) | -1.31
18 | COc1cc(CNCC2CNc3ccnn3C2)ccn1 (configuration not stated) | -0.65
19 | CC(NC(=O)NCc1cscn1)c1ccc(N2CCOCC2)cc1 (configuration not stated) | -0.736
20 | Cc1noc([C@H]2C[C@H]3OCC[C@H]3N(Cc3ccncc3)C2)n1 | -74.7
21 | Cc1nc(N)nc(C)c1Cc1nc(C2CC2)n[nH]1 | -9.44

Row | Structure (SMILES) | cytotoxicity at 10 µM [%]
22 | O=C(NCc1cnn(-c2ccc(F)cc2F)c1)C1CCCO1 (configuration not stated) | 8.69
23 | Cc1n[nH]c(C)c1CCC(=O)N[C@@H]1CCC[C@@H](Oc2ccccc2)[C@@H]1O | 3.01
24 | Cc1noc(C(C)C)c1C(=O)N1CCCN(Cc2cscn2)CC1 | -3.56
25 | COc1cc(N2CCc3ncnc(-c4ccncc4)c3CC2)ncn1 | 9.85
26 | C[S+]([O-])c1nncn1CC(=O)c1cccc(C(F)(F)F)c1 (configuration not stated) | -0.661
27 | COc1cccc(CNc2cc(CO)ccc2Cl)c1 | -13.3
28 | COc1ccc([C@@H]2CN(Cc3ccncc3)C[C@H]2N(C)C)cc1 | -2.52
29 | CNc1nc(C(=O)N2CCC3(CCCN(CCOC)C3=O)C2)cs1 (configuration not stated) | 7.55
30 | CC(=O)N1CCC(c2ccnc(Nc3cnccn3)n2)C1 (configuration not stated) | -0.182
31 | Cc1cc2nc(C(C)C)cc(NCCNc3ncccc3C)n2n1 | 16.9
32 | O=C(c1cc(-c2cn[nH]c2)nc2cc(F)ccc12)N1CCS(=O)(=O)CC1 | 0.141
33 | O=C(NCc1cccnc1)NC1CCCN(c2ncccn2)C1 (configuration not stated) | -2.5
34 | CC(C)Cc1cc(NC(=O)c2cccnc2)n(C)n1 | -7.09
35 | Cc1ccc(S(=O)(=O)N2CC[C@@H]3C[C@H](NC(=O)c4[nH]ncc4Br)[C@@H]32)cc1 | 4.49
36 | CC(=O)NCCN1CCC(c2cccs2)CC1 | -22.6
37 | CCS(=O)(=O)N1CCCC2(COCCN(c3nnc(C)o3)C2)C1 (configuration not stated) | 8.88
38 | Cc1sc2nc(SC(C)c3nc(C(C)(C)C)no3)nc(N)c2c1C (configuration not stated) | -1.13
39 | CCNC(=O)CN1CCOC(c2ccccc2C(F)(F)F)C1 (configuration not stated) | 3.09
40 | CN1CCCCC1c1cncc(Cl)n1 (configuration not stated) | 0.995
41 | CCNC(c1ccc(Cl)cc1)c1cccnc1 (configuration not stated) | 5.71
42 | Cn1ccnc1CN(CCO)C(=O)C1CCN(C(=O)C2CC2)CC1 | 2.55

Row | Structure (SMILES) | cytotoxicity at 10 µM [%]
43 | CNC(=O)C1CCCN(C(=O)NCCC2Cc3ccccc3C2)C1 (configuration not stated) | 15.4
44 | CCc1cnc(N)nc1NC(C)c1cnn(C)c1 (configuration not stated) | -0.333
45 | COc1c(CNC2CCCOc3ccc(F)cc32)c(C)nn1C (configuration not stated) | 1.51
46 | CCC(CO)N(Cc1ccccn1)C(=O)c1ncccc1C (configuration not stated) | 3.42
47 | Cc1cccc(CN2C[C@@H](F)[C@@H](OCc3nc4ccccc4[nH]3)C2)n1 | 8.01
48 | c1ccc2c(Cc3nnc([C@H]4CCNC4)o3)c[nH]c2c1 | -0.762
49 | Cc1ccc(C(=O)N2CCc3ncnc(-c4cnn(C)c4)c3CC2)o1 | 2.11
50 | O=C(N[C@]12CC1CN(C(=O)c1ccco1)C2)c1ccoc1 (some centres not stated) | -1.48
51 | O=C(O)c1c[nH]c2cc(NS(=O)(=O)c3cccc(Cl)c3F)ccc12 | -10.5
52 | Fc1cnc(N2C[C@H]3CN(Cc4cccc(F)c4)C[C@H]3C2)nc1 | 10.4
53 | CCS(=O)(=O)c1ccc(NCc2csc(C(C)C)n2)cc1 | 8.73
54 | Cc1nc(CNC(=O)NCC(O)c2ccccc2)cs1 (configuration not stated) | 0.682
55 | COc1ccc(C)nc1NC(=O)CCc1c(C)nn(C)c1C | 0.918
56 | CN(C)C(=O)COCc1nnc2n1CCN(Cc1ccoc1)C2 | 8.49
57 | Cc1ccoc1C1=NNC(=CN2CCn3c(nnc3C(C)C)C2)O1 | -13.1
58 | O=C(c1cnccn1)N1CCCC(Cn2cc(C3CC3)nn2)C1 (configuration not stated) | -5.9
59 | Cc1ccc([C@@H]2CN(C(=O)c3ccon3)C[C@H]2NC(=O)C2CC2)cc1 | 1.08
60 | N#Cc1ccc(SCCOCCO)c(Cl)c1 | 2.68
61 | CSCc1ccc(C(=O)N2CCN(CC(C)O)CC2)cc1 (configuration not stated) | -6.23
62 | CCc1cc(NCCCNS(C)(=O)=O)nc(-c2ccccn2)n1 | 1.8
63 | CCc1[nH]c2c(CNC(=O)C3CCN(C)C3)cc(C)cc2c1C (configuration not stated) | -7.71

Row | Structure (SMILES) | cytotoxicity at 10 µM [%]
64 | Cc1cc(C(=O)NCC(=O)NC(c2ncccc2C)C(C)C)c(C)o1 (configuration not stated) | -9.6
65 | COc1ccc(C)cc1CN(C)CCCNS(C)(=O)=O | -43.2
66 | O=S1(=O)CCN2C(=N1)Oc1ccc(S(=O)(=O)N3CCCC3)cc12 | 18.2
67 | O=C1NCCN1C1CCN(CC(O)c2ccccc2F)CC1 (configuration not stated) | -0.535
68 | C[C@@H]1CN(C(=O)CCN2CCCC2)CC[C@@]1(O)C1CCC1 | -7.97
69 | Cc1cc(NC(=O)C(C)Nc2cccc(COCc3ccco3)c2)no1 (configuration not stated) | -1.42
70 | Cn1cc(C(=O)NCc2cn3c(n2)CN(C2CCOCC2)CC3)cn1 | 11.2
71 | Cc1nn2cccnc2c1C(=O)N1CCCC(n2ccnc2)C1 (configuration not stated) | -4.62
72 | Nc1nc(N2CCCC(COc3ccc(F)cc3)C2)c2nc[nH]c2n1 (configuration not stated) | 2.11
73 | Cc1cnn(CC(=O)N2CCC3(CCC(=O)N(CCCO)C3)CC2)c1 | -9.44
74 | Cn1ncc2c1CN(Cc1ccccc1F)CC2COCC1CC1 (configuration not stated) | 1.47
75 | Cc1csc2c(C3CCN(C(=O)Cn4cncn4)CC3)nc(C)n12 | 6.28
76 | CC(C)CNC(=O)CN(Cc1ccc(F)cc1)S(C)(=O)=O | 10.2
77 | COC(=O)c1ccc(C)c(N2CCNC2=O)c1 | 9.81
78 | c1ccc(CN2CCN3C[C@H](Oc4cccnc4)C[C@H]3C2)nc1 | 6.59
79 | CC(=O)NCc1nnc2n1CCN(c1ncnc3c(C)csc13)CC2 | 4.71
80 | O=C1CN(C(=O)CCn2c(C(F)(F)F)cc3cccnc32)CCN1 | -13
81 | CCc1cc(=O)n(CC(=O)N2CCCC2)c(-c2ccccc2)n1 | 7.25
82 | CCOC(=O)[C@@H]1CN2CCNC[C@@H]2[C@H]1c1ccccc1 | 3.88
